According to PMC4777266 (Pharmacology Research & Perspectives, 2016):

How the values were obtained:
[1] = Blood/plasma pharmacokinetics of total radiolabeled components; type: in vivo, male CD‐1 mice; details: dried blood and plasma; i.v. 1 mg/kg
In short: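 Male albino CD-1 mice (30-36 g, 8-10 weeks) got one i.v. saphenous bolus of 1 mg/kg tritiated test nucleoside in 0.9% NaCl (2 mL/kg, 53-67 MBq/kg) under light isoflurane. EDTA blood was drawn at 0.083-48 h, two samples per mouse, n = 1 per time point. Plasma was spun 3000 g, 10 min, 4°C. Aliquots were dried at 37°C to remove tritiated water, then counted by LSC. Noncompartmental PK was used.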

[2] = Quantitative whole-body autoradiography; type: in vivo, male CD‐1 mice
In short: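 The same single 1 mg/kg i.v. tritium-label dose was given to male CD-1 mice. At 0.167, 1, 2, 24 and 48 h, mice were killed under deep isoflurane and frozen in hexane/dry ice at −70°C. 40 µm whole-body sections were exposed to imaging plates for 2 weeks at room temperature and scanned at 50 µm. Densitometry used blood calibrators. Tissue:blood Cmax/AUClast ratios were derived, AUC by linear trapezoidal rule.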

[3] = Excretion and mass balance; type: in vivo, male CD‐1 mice
[4] = Tolerability of the single intravenous administration; type: in vivo; details: mice
[5] = Plasma metabolite profiles; type: in vivo, male CD‐1 mice; details: for AUC0‐48 h of radiolabeled component in plasma (% AUC of total RA): pool of 2 mice; for Highest plasma concentration: at 30 min after dosing
[6] = Metabolite profiles in selected tissues 1 h p.d.; type: in vivo, male CD‐1 mice; details: single iv 1 mg/kg, text: % of total radioactivity in the tissue
[7] = 0–48 h, single iv 1 mg/kg, average of n = 2
[8] = single iv 1 mg/kg, average of n = 2
[9] = single iv 1 mg/kg, average of n = 2, 1 mg/kg
[10] = male, CD-1, mouse, plasma, iv, 1 mg/kg

## CO[C@@H]1[C@H](O)[C@@H](CO)O[C@H]1n1ccc(=O)[nH]c1=O [2′O‐methyluridine, 2′‐O‐methyluridine]
[1]
  Tlast of total radiolabeled components: 48 h
[2]; QWBA
  Time up to which total radiolabeled components detectable in the brain: up to 48 h
[2]; other matrices
  Cmax tissue over blood ratio: smaller than 2
[2]; total radiolabeled components
  Share of matrices with AUClast greater than that of blood: more than 90%
[3]; 0–48 h, single iv 1 mg/kg
  Total detected radioactivity, total excretion (urine + feces): 48.3 % of RA dose
[3]; [7]
  Amount of radiolabeled component, total excretion (urine + feces): 31.7 % of RA dose
[3]; 48 h, urine, feces, carcass and tritiated water
  Overall recovery of radioactivity (mass balance): 102.3%
[3]; 48 h p.d., single iv 1 mg/kg
  Radioactivity in carcass 48 h: 38.6 % of RA dose
[3]; single iv 1 mg/kg
  Radioactivity in cage wash (0–48): 6.81 % of RA dose
[3]; [8]
  Amount of radiolabeled component in urine (0–48 h): 31.2 % of RA dose
  Total detected radioactivity in feces (0–48): 2.34 % of RA dose
  Total detected radioactivity in urine (0–48 h), without cage wash: 45.9 % of RA dose
[3]; [9]
  Amount of radiolabeled component in feces (0–48): 0.489 % of RA dose
[4]
  Tolerability: well tolerated
[5]; 0.083 h postdose, single iv 1 mg/kg
  Total detected radiolabeled components, concentration in dried plasma: 0.446 µmol/L
[5]; 0.5 h postdose, single iv 1 mg/kg
  Total detected radiolabeled components, concentration in dried plasma: 0.617 µmol/L
[5]; 1 h postdose, single iv 1 mg/kg
  Total detected radiolabeled components, concentration in dried plasma: 0.343 µmol/L
[5]; 2 h postdose, single iv 1 mg/kg
  Total detected radiolabeled components, concentration in dried plasma: 0.270 µmol/L
[5]; 4 h postdose, single iv 1 mg/kg
  Total detected radiolabeled components, concentration in dried plasma: 0.241 µmol/L
[5]; 8 h postdose, single iv 1 mg/kg
  Total detected radiolabeled components, concentration in dried plasma: 0.134 µmol/L
[5]; 24 h postdose, single iv 1 mg/kg
  Total detected radiolabeled components, concentration in dried plasma: 0.080 µmol/L
[5]; 48 h postdose, single iv 1 mg/kg
  Total detected radiolabeled components, concentration in dried plasma: 0.0781 µmol/L
[5]; after i.v. dosing 1 mg/kg, LC‐MS‐RA
  Time up to which detectable in plasma: up to 24 h
[5]; dried plasma
  AUC0‐48h ratio of total radioactivity over parent compound: about 17
[5]; male, CD-1, mouse, plasma, intravenous, 1 mg/kg
  clearance: 157 mL/min/kg
[5]; [10]
  AUC: 0.335 µM·h
  Cmax: 402 nM
  concentration at 0.083 h: 402 nM
  concentration at 0.5 h: 119 nM
  concentration at 1 h: 22.3 nM
  concentration at 2 h: 6 nM
  concentration at 4 h: 6.3 nM
  concentration at 8 h: 3.6 nM
  concentration at 48 h: 6.7 nM
[5]; single iv 1 mg/kg
  Total detected radiolabeled components, plasma AUC0‐48 h: 5.69 µM·h
  Total detected radiolabeled components, plasma AUC0‐48 h (% AUC of total RA): 100 % AUC of total RA
  AUC0‐48 h of radiolabeled component in plasma (% AUC of total RA): 5.89 % AUC of total RA

## O=c1cc[nH]c(=O)[nH]1 [Metabolite M3, uracil]
[3]; [7]
  Amount of radiolabeled component, total excretion (urine + feces): 4.03 % of RA dose
[3]; [8]
  Amount of radiolabeled component in feces (0–48): 0.418 % of RA dose
[6]
  Amount of radiolabeled component in heart: 46.6%
  Amount of radiolabeled component in kidney: 89.4%
  Amount of radiolabeled component in liver: 28.8%
  Amount of radiolabeled component in lung: 83.4%
  Amount of radiolabeled component in salivary gland: 90.9%
  Amount of radiolabeled component in spleen: 57.9%
[5]
  Highest plasma concentration: 0.1 µmol/L
[5]; [10]
  AUC: 1.34 µM·h
  concentration at 0.083 h: 14.2 nM
  concentration at 0.5 h: 144 nM
  concentration at 1 h: 109 nM
  concentration at 2 h: 87.5 nM
  concentration at 4 h: 63.5 nM
  concentration at 8 h: 36.8 nM
  concentration at 24 h: 14.5 nM
  concentration at 48 h: 17.5 nM
[5]; single iv 1 mg/kg
  AUC0‐48 h of radiolabeled component in plasma (% AUC of total RA): 23.6 % AUC of total RA

## Nc1ccn([C@@H]2O[C@H](CO)[C@@H](O)[C@H]2O)c(=O)n1 [Metabolite M5, cytidine]
[3]; [7]
  Amount of radiolabeled component, total excretion (urine + feces): 1.94 % of RA dose
[3]; [8]
  Amount of radiolabeled component in feces (0–48): 0.102 % of RA dose
[5]; [10]
  AUC: 0.0639 µM·h
  concentration at 0.5 h: 44 nM
  concentration at 2 h: 8.6 nM
  concentration at 4 h: 10.3 nM
  concentration at 48 h: 0 nM
[5]; single iv 1 mg/kg, 1 mg/kg
  AUC0‐48 h of radiolabeled component in plasma (% AUC of total RA): 1.12 % AUC of total RA

## Nc1cc[nH]c(=O)n1 [Metabolite M2, cytosine]
[3]; [7]
  Amount of radiolabeled component, total excretion (urine + feces): 0.0771 % of RA dose
[3]; [9]
  Amount of radiolabeled component in urine (0–48 h): 0.0771 % of RA dose
[6]
  Amount of radiolabeled component in heart: 6.81%
  Amount of radiolabeled component in liver: 17.8%
  Amount of radiolabeled component in lung: 2.41%
  Amount of radiolabeled component in spleen: 3.62%
[5]; [10]
  AUC: 0.461 µM·h
  concentration at 0.5 h: 38.9 nM
  concentration at 1 h: 33.3 nM
  concentration at 2 h: 7.1 nM
  concentration at 4 h: 22.6 nM
  concentration at 8 h: 11.1 nM
  concentration at 24 h: 5.7 nM
  concentration at 48 h: 9.6 nM
[5]; single iv 1 mg/kg
  AUC0‐48 h of radiolabeled component in plasma (% AUC of total RA): 8.11 % AUC of total RA

## O=c1ccn([C@@H]2O[C@H](CO)[C@@H](O)[C@H]2O)c(=O)[nH]1 [Metabolite M1, uridine]
[3]; [7]
  Amount of radiolabeled component, total excretion (urine + feces): 0.156 % of RA dose
[6]
  Amount of radiolabeled component in heart: 28.4%
  Amount of radiolabeled component in kidney: 10.6%
  Amount of radiolabeled component in liver: 47.6%
  Amount of radiolabeled component in lung: 2.31%
  Amount of radiolabeled component in salivary gland: 6.88%
  Amount of radiolabeled component in spleen: 32.9%
[5]
  Highest plasma concentration: 0.2 µmol/L
[5]; [10]
  AUC: 1.87 µM·h
  concentration at 0.083 h: 5.1 nM
  concentration at 0.5 h: 170 nM
  concentration at 1 h: 108 nM
  concentration at 2 h: 130 nM
  concentration at 4 h: 104 nM
  concentration at 8 h: 43.4 nM
  concentration at 24 h: 26.9 nM
  concentration at 48 h: 18.8 nM
[5]; single iv 1 mg/kg
  AUC0‐48 h of radiolabeled component in plasma (% AUC of total RA): 32.8 % AUC of total RA
